Experimental data published in ChEMBL document CHEMBL3822375, “Preclinical Characterization of 3β-(N-Acetyl l-cysteine methyl ester)-2aβ,3-dihydrogaliellalactone (GPA512), a Prodrug of a Direct STAT3 Inhibitor for the Treatment of Prostate Cancer” (J Med Chem, 2016).
Active and inactive are the calls of the source. No cut-off for these calls is given here.

Columns and labels:
[1] = Antiproliferative activity against human DU145 cells after 72 hrs by WST-1 proliferation assay; assay type: functional, cell-based; conditions: DU-145, 72 h
Procedure, shortened: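 Cells in RPMI-1640 (DU145, LNCaP, LNCaP-IL6+) or HAM's F-12 (PC3) with 10% FBS. DU145 and LNCaP-IL6+ seeded at 2 000 cells/well, LNCaP and PC3 at 5 000 cells/well, adhered 24 h, then exposed to compound for 72 h. WST-1 absorbance read at 450 nm with 630 nm reference. Background subtracted; expressed as percent of untreated cells.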

Plasma [2] = experiment: Half life in human plasma assessed as formation of galiellalactone at 5 uM by LC-MS/MS analysis; assay type: ADME, cell-free
Procedure, shortened: (§1)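 Plasma of each species incubated at 37 °C with compound at 5 µM initial, 1% DMSO, n=2. Simvastatin and eucatropine run as controls. Aliquots taken at 0, 5, 15, 30 and 60 min and quenched with acetonitrile containing internal standard, then analysed by LC-MS/MS.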

Plasma [3] = experiment: Half life in rat plasma assessed as formation of galiellalactone at 5 uM by LC-MS/MS analysis; assay type: ADME, cell-free; procedure, shortened: as §1
Plasma [4] = experiment: Half life in mouse plasma assessed as formation of galiellalactone at 5 uM by LC-MS/MS analysis; assay type: ADME, cell-free; procedure, shortened: as §1
Mus musculus [5] = experiment: Cmax in mouse plasma assessed as galiellalactone level at 40 mg/kg, po by LC-MS/MS analysis; assay type: ADME, organism-based; set-up: dose 40 mg/kg, route oral; conditions: in vivo
Procedure, shortened: (§2)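 Single dose to mice; oral, iv or ip as listed, in 5% DMSO/50 mM citrate buffer pH 4.0 (dosing solutions 0.5, 2 or 5 mg/mL). Oral dosing at 20 mL/kg. Terminal blood under barbiturate anaesthesia at eight time-points to 8 h, n=3 mice per time-point, EDTA plasma. Acetonitrile precipitation with internal standard, LC-MS/MS against plasma calibration lines. Non-compartmental analysis on mean data, trapezoidal AUC.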

Mus musculus [6] = experiment: Tmax in mouse plasma assessed as galiellalactone level at 100 mg/kg, po by LC-MS/MS analysis; assay type: ADME, organism-based; conditions: in vivo
Mus musculus [7] = experiment: Toxicity in NMRI mouse xenografted with human DU145 cells assessed as weight loss at 40 mg/kg, po administered 5 times per week for 4 weeks measured on day 26 and day 29; assay type: organism-based, DU-145; conditions: in vivo, 672 h
Procedure, shortened: (§3)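 Male NMRI-nude mice, 20 in total, were given 1.5 million DU145 cells subcutaneously in the flank. After 4 weeks they were split into two groups of 10. Each group was gavaged with 40 mg/kg or with vehicle (50 mM citrate buffer pH 4.0, 2% DMSO) daily, 5 times per week for 4 weeks. Body weight, behaviour, side effects and survival were monitored, and tumours were measured twice weekly by caliper.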

DU-145 = experiment: Antiproliferative activity against human DU145 cells xenografted in NMRI nude mouse assessed as reduction in Ki67 ratio at 40 mg/kg, po administered 5 times per week for 4 weeks by Ki67 staining-based immunohistochemical analysis; assay type: functional, organism-based
Procedure, shortened: (§4)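 Tumours from the oral DU145 xenograft study were fixed in formaldehyde and sectioned. IHC used the EnVision Flex kit with anti-Ki67 and anti-pSTAT3 antibodies, imaged at 10× bright field. Ki67 scored as Ki67-positive cells over total cells.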

[8] = Downregulation of MCL1 mRNA expression in human DU145 cells xenografted in NMRI nude mouse at 40 mg/kg, po administered 5 times per week for 4 weeks by qPCR analysis; assay type: functional, organism-based; conditions: DU-145
Procedure, shortened: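 Half of each DU145 xenograft tumour was snap frozen for mRNA. MCL1 and BCL2 measured by quantitative real-time PCR: 10 min at 95°C, then 40 cycles of 95°C 15 s and 60°C 60 s. Comparative Ct method, normalized to HMBS and SDHA.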

Mus musculus [9] = experiment: Effect on STAT3 phosphorylation in NMRI mouse xenografted with human DU145 cells at 40 mg/kg, po administered 5 times per week for 4 weeks by immunohistochemical analysis; assay type: functional, organism-based; conditions: DU-145; procedure, shortened: as §4
Mus musculus [10] = experiment: Toxicity in CD1 mouse assessed as change in body weight at 200 mg/kg, administered as single dose through oral gavage measured on day 4 (reference value: 34.68 +/- 4.71 g); assay type: organism-based; conditions: in vivo
Mus musculus [11] = experiment: Toxicity in CD1 mouse assessed as change in body weight at 200 mg/kg, administered as single dose through oral gavage measured on day 8 (reference value: 32.28 +/- 4.42 g); assay type: organism-based; conditions: in vivo
Mus musculus [12] = experiment: Toxicity in CD1 mouse assessed as change in body weight at 400 mg/kg, administered as single dose through oral gavage measured on day 1 (reference value: 33.5 +/- 4.34 g); assay type: organism-based; conditions: in vivo
Mus musculus [13] = experiment: Toxicity in CD1 mouse assessed as change in body weight at 400 mg/kg, administered as single dose through oral gavage measured on day 4 (reference value: 34.68 +/- 4.71 g); assay type: organism-based; conditions: in vivo
Mus musculus [14] = experiment: Toxicity in CD1 mouse assessed as change in body weight at 400 mg/kg, administered as single dose through oral gavage measured on day 8 (reference value: 32.28 +/- 4.42 g); assay type: organism-based; conditions: in vivo
Mus musculus [15] = experiment: Cmax in mouse plasma assessed as galiellalactone level at 10 mg/kg, po by LC-MS/MS analysis; assay type: ADME, organism-based; set-up: dose 10 mg/kg, route oral; conditions: in vivo; procedure, shortened: as §2
Mus musculus [16] = experiment: Tmax in mouse plasma assessed as galiellalactone level at 10 mg/kg, po by LC-MS/MS analysis; assay type: ADME, organism-based; conditions: in vivo
Mus musculus [17] = experiment: Apparent half life in mouse plasma assessed as galiellalactone level at 10 mg/kg, po by LC-MS/MS analysis; assay type: ADME, organism-based; conditions: in vivo; procedure, shortened: as §2
Mus musculus [18] = experiment: AUC (0 to t) in mouse plasma assessed as galiellalactone level at 10 mg/kg, po by LC-MS/MS analysis; assay type: ADME, organism-based; conditions: in vivo; procedure, shortened: as §2
Hepatocyte = experiment: Prodrug conversion in mouse hepatocytes assessed as galiellalactone formation of after 2 hrs by UPLC-MS analysis; assay type: ADME, cell-based
Procedure, shortened: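 Cryopreserved mouse hepatocytes incubated with an initial 10 µM test item (DMSO stock) in Celsis InVitro HI medium, pH 7.4, 37 °C. Cell viability checked by Trypan blue. Sampled at 0 and 120 min and stopped with an equal volume of acetonitrile. Analysed by UPLC/Q-TOF-MS.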

Mus musculus [19] = experiment: Toxicity in NMRI mouse xenografted with human DU145 cells assessed as mouse survival at 40 mg/kg, po administered 5 times per week for 4 weeks measured on day 26 and day 29; assay type: organism-based, DU-145; conditions: in vivo, 672 h; procedure, shortened: as §3
[20] = Toxicity in CD1 mouse at 40 to 400 mg/kg, administered as single dose through oral gavage; assay type: organism-based; conditions: in vivo
Procedure, shortened: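 Male CD1 mice, 7 weeks old (27.0–38.5 g), 5 per group, given one oral gavage dose of 40, 200 or 400 mg/kg as a solution in 50 mM citrate buffer pH 4.0 with 5% DMSO. Vehicle-only control group. Weighed at randomization, day 1 before dosing, day 4 and day 8 (study end). Clinical signs, clinical pathology and histopathology were assessed to set the MTD.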

SMILES: COC(=O)[C@H](CS[C@H]1C2C(=O)O[C@@H]3CC[C@H](C[C@@H]1C)[C@]23O)NC(C)=O (some centres not stated)
- IC50 [1]: 4.81 µM
- t1/2 (Plasma [2]): < 5 min
- t1/2 (Plasma [3]): < 5 min
- t1/2 (Plasma [4]): < 5 min
- Cmax (Mus musculus [5]): 3733 ng/mL
- Tmax (Mus musculus [6]): 15 min
- Activity (Mus musculus [7]): Non-toxic
- inhibition (DU-145): Active
- Activity [8]: Active
- Activity (Mus musculus [9]): inactive
- Activity (Mus musculus [10]): 35.3 g
- Activity (Mus musculus [11]): 33.02 g
- Activity (Mus musculus [12]): 33.16 g
- Activity (Mus musculus [13]): 34.76 g
- Activity (Mus musculus [14]): 32.1 g
- Cmax (Mus musculus [15]): 1893 ng/mL
- Tmax (Mus musculus [16]): 15 min
- t1/2(app) (Mus musculus [17]): 92 min
- AUCt (Mus musculus [18]): 117 µg/mL/min
- Drug metabolism (Hepatocyte): metabolite_detected
- Activity (Mus musculus [19]): Non-toxic
- MTD [20]: 400 mg/kg
